Data reported in ChEMBL document CHEMBL1914456, “Design, synthesis and biological evaluation of mannosyl triazoles as FimH antagonists” (Bioorg Med Chem, 2011).
Converted amounts (≈) assume the structure as drawn.

Tests used:
[1] = target: Type 1 fimbrin D-mannose specific adhesin (Escherichia coli K-12) (UniProt P08191); assay: Ratio of compound IC50 to n-heptyl alpha-D-mannopyranoside IC50 for Escherichia coli recombinant C-terminal 6His-tagged FimH-CRD with a C-terminal thrombin cleavage site expressed in Escherichia coli HM125 assessed as inhibition of streptavidin-horseradish peroxidase conjugated TM-PAA polymer binding after 3 hrs by spectrophotometry
Method in brief: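 FimH-CRD-Th-6His from E. coli HM125, purified on Ni-NTA, coated at 10 µg/mL in assay buffer (20 mM HEPES, 150 mM NaCl, 1 mM CaCl2, pH 7.4) overnight at 4 °C. Wells blocked with 3% BSA for 2 h at 4 °C. Four-fold serial dilutions of compound in buffer with 5% DMSO were added with streptavidin-peroxidase-coupled TM-PAA polymer (0.5 µg/mL). Plates were incubated 3 h at 25 °C, 350 rpm. ABTS was developed 4 min, stopped with 2% oxalic acid, and read at 415 nm. Each compound was run in duplicate and repeated at least twice. IC50 is the concentration that halves maximal specific TM-PAA binding. rIC50 is compound IC50 divided by the IC50 of n-heptyl α-D-mannopyranoside run on the same plate.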

[2] = Octanol-phosphate buffer distribution coefficient, log D of the compound at pH 7.4 after 2 hrs by shake flask method using LC-MS analysis; format: physicochemical
Method in brief: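 Miniaturized shake flask. Phosphate buffer (0.1 M, pH 7.4) and 1-octanol mutually saturated. Analyte at 1 µM in buffer, overlaid with octanol at two volume ratios chosen by ALOGPS-predicted logP, three determinations per ratio.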

[3] = Thermodynamic solubility of the compound at pH 6.5 after 24 hrs by shake flask method using LC-MS analysis; format: physicochemical; details: buffer, read-out: Therm_solubility
Method in brief: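 1 mg solid shaken in 250 µL 50 mM phosphate buffer, pH 6.5: sonicated 15 min, shaken at 600 rpm and 25 °C for 2 h, then left 24 h. pH measured, then filtered by centrifugation. Filtrate diluted and quantified by LC-MS against a six-point calibration from 0.1 to 10 µg/mL.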

[4] = Permeability of the compound assessed as membrane retention at pH 5 to 7.4 after 16 hrs by PAMPA assay; format: ADME; details: pH 5, 16 h
Method in brief: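 PAMPA sandwich: donor wells with compound solution, acceptor filter impregnated with GIT-0 lipid and filled with acceptor sink buffer. Incubated undisturbed for 16 h. Donor and acceptor samples quantified by UV spectroscopy and LC-MS; log Pe and membrane retention calculated from these.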

[5] = target: Type 1 fimbrin D-mannose specific adhesin (Escherichia coli K-12, UniProt P08191); assay: Antagonist activity at Escherichia coli recombinant C-terminal 6His-tagged FimH-CRD with a C-terminal thrombin cleavage site expressed in Escherichia coli HM125 assessed as inhibition of streptavidin-horseradish peroxidase conjugated TM-PAA polymer binding after 3 hrs by spectrophotometry
Method in brief: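 Plates coated overnight at 4 °C with 10 µg/mL FimH-CRD-Th-6His in 20 mM HEPES, 150 mM NaCl, 1 mM CaCl2, pH 7.4, then blocked with 3% BSA for 2 h at 4 °C. Fourfold serial dilutions in buffer with 5% DMSO plus 0.5 µg/mL streptavidin-peroxidase TM-PAA polymer, 3 h at 25 °C. ABTS for 4 min, stopped with oxalic acid, OD 415 nm. Duplicates, repeated at least twice; n-heptyl α-D-mannoside on each plate; IC50 from curve fit.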

[6] = Antagonist activity at Escherichia coli […] FimH assessed as disaggregation of microorganism from guinea pig erythrocytes measured for 1400 secs by aggregometry; format: functional
Method in brief: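 E. coli UTI89 and guinea pig erythrocytes (separated on Histopaque), each adjusted to OD600 of 4 (1.9 × 10⁸ CFU/mL and 2.2 × 10⁶ cells/mL). Aggregation read as optical density at 740 nm, 37 °C, stirring at 1000 rpm. Instrument calibrated with protein-poor plasma in PBS as 100% and protein-rich plasma with erythrocytes as 0%. Triplicates; IC50 from area under the disaggregation curve.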

[7] = test system: Escherichia coli; assay: Ratio of compound IC50 to n-heptyl alpha-D-mannopyranoside IC50 for Escherichia coli […] FimH assessed as disaggregation of microorganism from guinea pig erythrocytes measured for 1400 secs by aggregometry

Sequence of Type 1 fimbrin D-mannose specific adhesin (P08191 whole entry): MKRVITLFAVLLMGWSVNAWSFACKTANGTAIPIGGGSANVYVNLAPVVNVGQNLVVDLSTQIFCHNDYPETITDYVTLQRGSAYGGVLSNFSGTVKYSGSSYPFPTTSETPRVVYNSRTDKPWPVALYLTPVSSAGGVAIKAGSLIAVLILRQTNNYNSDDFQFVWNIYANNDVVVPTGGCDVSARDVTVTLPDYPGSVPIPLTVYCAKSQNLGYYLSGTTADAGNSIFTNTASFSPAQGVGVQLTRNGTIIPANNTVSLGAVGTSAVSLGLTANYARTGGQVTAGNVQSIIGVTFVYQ
Sequence of Type 1 fimbrin D-mannose specific adhesin (Escherichia coli K-12) (P08191 whole entry): as above

| SMILES | Ratio IC50 [1] | logD at 2 h [2] | solubility thermodynamic at 24 h [3] [µg/mL] | R% [4] | IC50 [5] [µM] | IC50 [6] | Ratio IC50 [7] |
| --- | --- | --- | --- | --- | --- | --- | --- |
| O=[N+]([O-])c1ccc(-n2cc(CO[C@H]3O[C@H](CO)[C@@H](O)[C@H](O)[C@@H]3O)nn2)cc1 | 6.1 | -0.16 | 2600 (≈ 6.8 mM) | 4.9% |  |  |  |
| COc1ccc(Cn2cc(CO[C@H]3O[C@H](CO)[C@@H](O)[C@H](O)[C@@H]3O)nn2)cc1 | 7.8 | -0.4 | > 3000 | 3.1% | 0.511 |  |  |
| COc1ccc(-n2cc(CO[C@H]3O[C@H](CO)[C@@H](O)[C@H](O)[C@@H]3O)nn2)cc1 | 2.5 | -0.05 | 2600 (≈ 7.08 mM) | 7.9% | 0.161 |  |  |
| OC[C@H]1O[C@H](n2cc(-c3ccccc3)nn2)[C@@H](O)[C@@H](O)[C@@H]1O | 3.8 | 0.21 | > 3000 | 6.4% |  |  |  |
| OC[C@H]1O[C@H](n2cc(-c3cccnc3)nn2)[C@@H](O)[C@@H](O)[C@@H]1O | 3.3 | -1.04 | 1380 (≈ 4.47 mM) | 10.3% | 0.216 |  |  |
| OC[C@H]1O[C@H](OCc2cn(-c3ccc(F)cc3)nn2)[C@@H](O)[C@@H](O)[C@@H]1O | 11.9 | -0.15 | > 3000 | 4.6% | 0.778 |  |  |
| CO[C@H]1O[C@H](CO)[C@@H](O)[C@H](O)[C@@H]1O | 29 |  |  |  | 1.9 |  |  |
| OC[C@H]1O[C@H](Cn2cc(-c3ccc(C(F)(F)F)cc3)nn2)[C@@H](O)[C@@H](O)[C@@H]1O | 3 | 1.07 | 525 (≈ 1.35 mM) | impermeable | 0.194 | Not Active |  |
| OC[C@H]1O[C@H](OCc2cn(C34CC5CC(CC(C5)C3)C4)nn2)[C@@H](O)[C@@H](O)[C@@H]1O | 2.1 | 0.07 | > 3000 | 9.8% | 0.135 |  |  |
| OC[C@H]1O[C@H](OCc2cn(-c3cccc(F)c3)nn2)[C@@H](O)[C@@H](O)[C@@H]1O | 5.3 | 0.18 | > 3000 | 5.4% | 0.348 |  |  |
| OC[C@H]1O[C@H](Cn2cc(-c3cccnc3)nn2)[C@@H](O)[C@@H](O)[C@@H]1O | 5.1 | < -1.5 | 1880 (≈ 5.82 mM) | impermeable | 0.333 | Not Active |  |
| OC[C@H]1O[C@H](Cn2cc(-c3ccccc3)nn2)[C@@H](O)[C@@H](O)[C@@H]1O | 8.5 | -0.36 | > 3000 | 7.8% | 0.56 |  |  |
| OC[C@H]1O[C@H](OCc2cn(-c3ccncc3)nn2)[C@@H](O)[C@@H](O)[C@@H]1O | 1.1 | 0.24 | > 3000 | 9.2% | 0.07 | Not Active |  |
| COc1cccc(Cn2cc(CO[C@H]3O[C@H](CO)[C@@H](O)[C@H](O)[C@@H]3O)nn2)c1 | 6.9 | -0.38 | > 3000 | 4% | 0.452 |  |  |
| O=C([O-])c1cccc(-n2cc(CO[C@H]3O[C@H](CO)[C@@H](O)[C@H](O)[C@@H]3O)nn2)c1.[Na+] | 4.5 |  | > 3000 |  | 0.296 |  |  |
| OC[C@H]1O[C@H](Cn2cc(-c3cccc(Cl)c3)nn2)[C@@H](O)[C@@H](O)[C@@H]1O | 9.7 | 0.68 | > 3000 | impermeable | 0.639 |  |  |
| OC[C@H]1O[C@H](OCc2cn(Cc3ccccc3)nn2)[C@@H](O)[C@@H](O)[C@@H]1O | 10.2 | -0.33 | > 3000 | 3% | 0.667 |  |  |
| CCCCCCCO[C@H]1O[C@H](CO)[C@@H](O)[C@H](O)[C@@H]1O |  | 1.65 | > 3000 | 21% | 0.0656 |  | 1 |
| OC[C@H]1O[C@H](n2cc(COc3ccccc3)nn2)[C@@H](O)[C@@H](O)[C@@H]1O | 7.5 | -0.18 | > 3000 | 5.5% | 0.493 |  |  |
| O=C([O-])c1ccc(-n2cc(CO[C@H]3O[C@H](CO)[C@@H](O)[C@H](O)[C@@H]3O)nn2)cc1.[Na+] | 3.2 |  | > 3000 |  | 0.207 |  |  |
| Cc1ccc(-c2cn(C[C@H]3O[C@H](CO)[C@@H](O)[C@H](O)[C@@H]3O)nn2)cc1 | 8.6 | 0.23 | 1490 (≈ 4.44 mM) | 6.3% | 0.565 |  |  |
| OC[C@H]1O[C@H](Cn2cc(COc3ccccc3)nn2)[C@@H](O)[C@@H](O)[C@@H]1O | 5 | -0.83 |  | impermeable | 0.327 |  |  |
| OC[C@H]1O[C@H](n2cc(-c3cccc(Cl)c3)nn2)[C@@H](O)[C@@H](O)[C@@H]1O | 5.1 | 1.22 | 705 (≈ 2.06 mM) | 13.2% | 0.331 |  |  |
| O=C([O-])c1cncc(-n2cc(CO[C@H]3O[C@H](CO)[C@@H](O)[C@H](O)[C@@H]3O)nn2)c1.[Na+] | 2.6 |  | > 3000 |  | 0.169 |  |  |
| COc1cccc(Cn2cc(CCO[C@H]3O[C@H](CO)[C@@H](O)[C@H](O)[C@@H]3O)nn2)c1 | 3.5 | < -1 | > 3000 | 11.8% | 0.229 |  |  |
| O=[N+]([O-])c1ccc(-n2cc(CCO[C@H]3O[C@H](CO)[C@@H](O)[C@H](O)[C@@H]3O)nn2)cc1 | 1.7 | -0.3 | > 3000 | 2.9% | 0.112 |  |  |
